Results as given in ChEMBL document CHEMBL1156498, “4-Hydroxynonenal, an endogenous aldehyde, causes pain and neurogenic inflammation through activation of the irritant receptor TRPA1” (Proc Natl Acad Sci U S A, 2007).
The source made the active and inactive calls. The rule behind the calls is not given here.

Legend:
Mus musculus [1] = species: Mus musculus; experiment: Inhibition of capsaicin-induction of paw lifting in Swiss mouse; format: functional, organism-based
How it was run: (§1)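 Mouse nocifensive test: intraplantar capsaicin (0.1 nmol/20 μl, in 4% DMSO) or HNE (120 nmol/20 μl, in saline), with camphor, gentamycin or capsazepine co-injected intraplantar. Licking/lifting time recorded for 5 min; vehicle controls. Mean ± SEM; ANOVA with Bonferroni.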

Mus musculus [2] = species: Mus musculus; experiment: Attenuation of capsaicin-induction of paw lifting in Swiss mouse; format: functional, organism-based; how it was run: as §1
Rattus norvegicus [3] = species: Rattus norvegicus; experiment: Reduction of capsaocin-induction of allodynia in rat
[4] = target: Transient receptor potential cation channel subfamily A member 1 (Rattus norvegicus) (UniProt Q6RI86); experiment: Activity at TRPA1 channel in rat dorsal root ganglion neurons assessed as attenuation of capsaicin-induced intracellular calcium; format: tissue-based
How it was run: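 Cultured rat DRG neurons, Fura2/AM calcium imaging. Capsaicin (0.1 μM)-evoked [Ca2+]i responses measured in the presence of TRPA1 antagonists.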

Mus musculus [5] = experiment: Induction of paw licking in intraplantarly dosed Swiss mouse at 120 nmol/paw; format: functional, organism-based
How it was run: (§2)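 Male Swiss mice injected intraplantar with HNE 120 nmol in 20 μl 0.9% saline. Time spent licking and lifting the injected paw recorded for 5 min immediately after injection; vehicle controls.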

Mus musculus [6] = experiment: Induction of paw licking in intraplantarly dosed TRPA1-deficient Swiss mouse at 120 nmol/paw; format: functional, organism-based
How it was run: (§3)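 Male TRPA1-deficient mice and wild-type littermates (about 30 g) injected intraplantar with HNE 120 nmol in 20 μl 0.9% saline. Total licking/lifting time recorded for 5 min, scored blind to genotype. n = 6 per group; single-factor ANOVA.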

[7] = target: Transient receptor potential cation channel subfamily A member 1 (Homo sapiens) (UniProt O75762); experiment: Reversal of activation of human TRPA1 channel expressed in xenopus oocytes by two electrode voltage-clamp technique in presence of ruthenium red; format: cell-based; details: Oocyte
How it was run: (§4)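 Two-electrode voltage clamp at +70 mV holding potential on Xenopus oocytes expressing human TRPA1, with voltage ramps for current–voltage relationships. Agonist challenge followed by ruthenium red (10 μM) block; 2-aminoethyl diphenylborinate (200 μM) used as reference agonist.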

[8] = target: T1, Transient receptor potential cation channel subfamily A member 1 (Rattus norvegicus, UniProt Q6RI86); experiment: Agonist activity at rat TRPA1 channel expressed in tetracycline induced HEK293 cells assessed as increase in intracellular calcium; format: functional, cell-based
How it was run: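 Stable HEK293 FLPTREX line carrying HA-tagged rat TRPA1 under a tetracycline-inducible promoter. Expression induced with 0.1 μg/ml tetracycline 16 h before the assay. Fura2/AM [Ca2+]i read on a multiwell fluorescence plate reader, 30,000 cells per well, 10–100 μM, n = 4 wells per concentration, EC50 derived.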

[9] = target: Transient receptor potential cation channel subfamily A member 1 (Rattus norvegicus) (UniProt Q6RI86); experiment: Agonist activity at rat TRPA1 channel expressed in HEK293 cells assessed as increase in intracellular calcium; format: functional, cell-based
How it was run: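 Stable Flp-In HEK293 line expressing C-terminally HA11-tagged rat TRPA1 under a tetracycline-inducible promoter, induced with 0.1 μg/ml tetracycline 16 h before testing. Uninduced and vector-control cells also tested. Fura2/AM [Ca2+]i read in a fluorescence plate reader, 30,000 cells per well, n = 4 wells per concentration. Concentration–response used to derive EC50.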

Mus musculus [10] = species: Mus musculus; experiment: Induction of paw lifting in Swiss mouse; format: functional, organism-based
How it was run: (§5)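 Male Swiss mice injected intraplantar with HNE at 15–240 nmol in 20 μl saline, then placed in a chamber. Total time licking and lifting the injected paw recorded for 5 min.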

Rattus norvegicus [11] = species: Rattus norvegicus; experiment: Reversal of induction of allodynia in rat in presence of capsazepine
Rattus norvegicus [12] = species: Rattus norvegicus; experiment: Reversal of induction of allodynia in rat in presence of camphor
Esophagus [13] = experiment: Induction of neurogenic inflammation in rat esophagus assessed as substance P release for 20 mins; format: functional, tissue-based
How it was run: (§6)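 Rat lumbar dorsal spinal cord or esophagus slices (≈0.4 mm), stabilized 60 min in Krebs' solution at 37°C. Agonist superfused 20 min (HNE 50 or 100 μM). Fractions collected every 10 min into ethanoic acid (final 2 N), freeze-dried, and assayed for SP- or CGRP-like immunoreactivity (fmol/g/20 min). Controls: capsaicin desensitization (10 μM, 20 min) or 2 mM EGTA. n ≥ 4 slices; mean ± SEM.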

[14] = target: T1, Transient receptor potential cation channel subfamily A member 1; experiment: Activation of TRPA1 channel in rat dorsal root ganglion neurons assessed as increase in intracellular calcium level; format: tissue-based
How it was run: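 Rat DRG neurons in culture, loaded with Fura2/AM and read by ratiometric calcium imaging. Agonist applied in the bath at 30–500 μM, with a concentration-response used to derive the EC50. n ≥ 22 cells.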

[15] = target: Transient receptor potential cation channel subfamily A member 1 (Homo sapiens) (UniProt O75762); experiment: Agonist activity at human TRPA1 channel expressed in xenopus oocytes assessed as membrane currents by two electrode voltage-clamp technique; format: functional, cell-based; details: Oocyte; how it was run: as §4
[16] = target: Transient receptor potential cation channel subfamily A member 1 (Rattus norvegicus) (UniProt Q6RI86); experiment: Activation of TRPA1 channel in rat dorsal root ganglion neurons assessed as increase in intracellular calcium level at 300 uM; format: tissue-based
How it was run: (§7)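 Cultured rat dorsal root ganglion neurons loaded with Fura2/AM. HNE bath-applied across 30–500 μM. Ratiometric calcium imaging of the rise in [Ca2+]i, with capsaicin response recorded. Dose–response curve built from n ≥ 22 cells; mean ± SEM.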

Esophagus [17] = experiment: Induction of neurogenic inflammation in rat esophagus assessed as CGRP peptide release for 20 mins; format: functional, tissue-based; how it was run: as §6
Spinal cord [18] = experiment: Induction of neurogenic inflammation in rat dorsal spinal cord assessed as CGRP peptide release for 20 mins; format: functional, tissue-based; how it was run: as §6
Rattus norvegicus [19] = species: Rattus norvegicus; experiment: Reversal of induction of allodynia in rat in presence of gentamycin
[20] = target: Transient receptor potential cation channel subfamily A member 1 (Rattus norvegicus) (UniProt Q6RI86); experiment: Reversal of activation of TRPA1 channel in rat dorsal root ganglion neurons at 100 uM by calcium imaging in presence of capsazepine; format: tissue-based
How it was run: (§8)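 Cultured rat DRG neurons, Fura2/AM ratiometric calcium imaging. HNE 100 μM-evoked [Ca2+]i rise measured with ruthenium red (1 μM), (+) camphor (1 mM), gentamycin (100 μM) or capsazepine (10 μM), each versus vehicle. n ≥ 22 cells; mean ± SEM; Bonferroni test.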

[21] = target: Transient receptor potential cation channel subfamily A member 1 (Rattus norvegicus) (UniProt Q6RI86); experiment: Activation of TRPA1 channel in rat dorsal root ganglion neurons assessed as increase in intracellular calcium level at 50 uM; format: tissue-based; how it was run: as §7
Mus musculus [22] = species: Mus musculus; experiment: Induction of paw licking in Swiss mouse; format: functional, organism-based; how it was run: as §5
[23] = target: Transient receptor potential cation channel subfamily A member 1 (Rattus norvegicus) (UniProt Q6RI86); experiment: Reversal of activation of TRPA1 channel in rat dorsal root ganglion neurons at 100 uM by calcium imaging in presence of gentamycin; format: tissue-based; how it was run: as §8
[24] = target: Transient receptor potential cation channel subfamily A member 1 (Rattus norvegicus) (UniProt Q6RI86); experiment: Reversal of activation of TRPA1 channel in rat dorsal root ganglion neurons at 100 uM by calcium imaging in presence of camphor; format: tissue-based; how it was run: as §8
Spinal cord [25] = experiment: Induction of neurogenic inflammation in rat dorsal spinal cord assessed as substance P release for 20 mins; format: functional, tissue-based; how it was run: as §6
Mus musculus [26] = experiment: Induction of paw lifting in TRPA1-deficient intraplantarly dosed Swiss mouse at 120 nmol/paw; format: functional, organism-based; how it was run: as §3
Mus musculus [27] = species: Mus musculus; experiment: Reversal of induction of paw lifting in Swiss mouse at 15 to 240 nmol/paw in presence gentamycin; format: functional, organism-based; how it was run: as §1
[28] = target: Transient receptor potential cation channel subfamily A member 1 (Rattus norvegicus) (UniProt Q6RI86); experiment: Reversal of activation of TRPA1 channel in rat dorsal root ganglion neurons at 100 uM by calcium imaging in presence of ruthenium red; format: tissue-based; how it was run: as §8
Rattus norvegicus [29] = experiment: Increase in plasma extravasation in intraplantar dosed rat hind paw; format: functional, organism-based
How it was run: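 Male Sprague–Dawley rats (250 g) given Evans Blue (30 mg/kg) into the tail vein 1 min before intraplantar HNE (60–150 nmol in 30 μl) or vehicle. Killed by exsanguination at 30 min; paw skin dye extracted in formamide 48 h at room temperature in the dark and read at 620 nm, expressed as ng/g wet tissue. SR140333 (1.6 μmol/kg i.v.) given 15 min before. n ≥ 4.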

Rattus norvegicus [30] = species: Rattus norvegicus; experiment: Induction of allodynia in rat
Mus musculus [31] = experiment: Induction of paw lifting in intraplantarly dosed Swiss mouse at 120 nmol/paw; format: functional, organism-based; how it was run: as §2
Spinal cord [32] = experiment: Induction of neurogenic inflammation in rat dorsal spinal cord assessed as CGRP peptide release per 20 mins at 10 uM; format: functional
How it was run: (§9)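 Rat lumbar dorsal spinal cord or esophagus slices (~0.4 mm), stabilized 60 min in Krebs' solution at 37°C, then superfused. Fractions collected at 10-min intervals into ethanoic acid (final 2 N), freeze-dried, reconstituted, and assayed for SP or CGRP immunoreactivity. Results in fmol/g/20 min, at least four experiments.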

Spinal cord [33] = experiment: Induction of neurogenic inflammation in capsaicin desensitized rat dorsal spinal cord assessed as CGRP peptide release per 20 mins at 10 uM; format: functional
How it was run: (§10)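 Rat lumbar dorsal spinal cord or esophagus slices (~0.4 mm), superfused in Krebs' solution at 37°C after 60 min stabilization. Tissue desensitized beforehand with 10 μM capsaicin for 20 min. Fractions collected at 10-min intervals into ethanoic acid (final 2 N), freeze-dried, and assayed for SP or CGRP immunoreactivity. Results in fmol/g/20 min, at least four experiments.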

Spinal cord [34] = experiment: Induction of neurogenic inflammation in capsaicin desensitized rat dorsal spinal cord assessed as substance P release per 20 mins at 10 uM; format: functional; how it was run: as §10
Esophagus [35] = experiment: Induction of neurogenic inflammation in rat esophagus assessed as CGRP release per 20 mins at 50 uM; format: functional; how it was run: as §9
Spinal cord [36] = experiment: Induction of neurogenic inflammation in rat dorsal spinal cord assessed as substance P release per 20 mins at 10 uM; format: functional; how it was run: as §9
Esophagus [37] = experiment: Induction of neurogenic inflammation in rat esophagus assessed as CGRP release per 20 mins at 50 uM in calcium free medium; format: functional
How it was run: (§11)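 Rat dorsal spinal cord or esophagus slices superfused in Krebs' solution at 37°C, with extracellular Ca2+ chelated by 2 mM EGTA added to the bath. Fractions collected every 10 min into ethanoic acid (final 2 N), freeze-dried, and assayed for SP or CGRP immunoreactivity. Results in fmol/g/20 min, at least four experiments.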

Spinal cord [38] = experiment: Induction of neurogenic inflammation in rat dorsal spinal cord assessed as substance P release per 20 mins at 10 uM in calcium free medium; format: functional; how it was run: as §11
Esophagus [39] = experiment: Induction of neurogenic inflammation in rat esophagus assessed as substance P release per 20 mins at 50 uM; format: functional; how it was run: as §9
Spinal cord [40] = experiment: Induction of neurogenic inflammation in rat dorsal spinal cord assessed as CGRP release per 20 mins at 10 uM in calcium free medium; format: functional; how it was run: as §11
Esophagus [41] = experiment: Induction of neurogenic inflammation in capsaicin desensitized rat esophagus assessed as CGRP release per 20 mins at 50 uM; format: functional; how it was run: as §10
Esophagus [42] = experiment: Induction of neurogenic inflammation in capsaicin desensitized rat esophagus assessed as substance P release per 20 mins at 50 uM; format: functional; how it was run: as §10
Esophagus [43] = experiment: Induction of neurogenic inflammation in rat esophagus assessed as substance P release per 20 mins at 50 uM in calcium free medium; format: functional; how it was run: as §11

Transient receptor potential cation channel subfamily A member 1 (Rattus norvegicus), sequence (Q6RI86 whole entry): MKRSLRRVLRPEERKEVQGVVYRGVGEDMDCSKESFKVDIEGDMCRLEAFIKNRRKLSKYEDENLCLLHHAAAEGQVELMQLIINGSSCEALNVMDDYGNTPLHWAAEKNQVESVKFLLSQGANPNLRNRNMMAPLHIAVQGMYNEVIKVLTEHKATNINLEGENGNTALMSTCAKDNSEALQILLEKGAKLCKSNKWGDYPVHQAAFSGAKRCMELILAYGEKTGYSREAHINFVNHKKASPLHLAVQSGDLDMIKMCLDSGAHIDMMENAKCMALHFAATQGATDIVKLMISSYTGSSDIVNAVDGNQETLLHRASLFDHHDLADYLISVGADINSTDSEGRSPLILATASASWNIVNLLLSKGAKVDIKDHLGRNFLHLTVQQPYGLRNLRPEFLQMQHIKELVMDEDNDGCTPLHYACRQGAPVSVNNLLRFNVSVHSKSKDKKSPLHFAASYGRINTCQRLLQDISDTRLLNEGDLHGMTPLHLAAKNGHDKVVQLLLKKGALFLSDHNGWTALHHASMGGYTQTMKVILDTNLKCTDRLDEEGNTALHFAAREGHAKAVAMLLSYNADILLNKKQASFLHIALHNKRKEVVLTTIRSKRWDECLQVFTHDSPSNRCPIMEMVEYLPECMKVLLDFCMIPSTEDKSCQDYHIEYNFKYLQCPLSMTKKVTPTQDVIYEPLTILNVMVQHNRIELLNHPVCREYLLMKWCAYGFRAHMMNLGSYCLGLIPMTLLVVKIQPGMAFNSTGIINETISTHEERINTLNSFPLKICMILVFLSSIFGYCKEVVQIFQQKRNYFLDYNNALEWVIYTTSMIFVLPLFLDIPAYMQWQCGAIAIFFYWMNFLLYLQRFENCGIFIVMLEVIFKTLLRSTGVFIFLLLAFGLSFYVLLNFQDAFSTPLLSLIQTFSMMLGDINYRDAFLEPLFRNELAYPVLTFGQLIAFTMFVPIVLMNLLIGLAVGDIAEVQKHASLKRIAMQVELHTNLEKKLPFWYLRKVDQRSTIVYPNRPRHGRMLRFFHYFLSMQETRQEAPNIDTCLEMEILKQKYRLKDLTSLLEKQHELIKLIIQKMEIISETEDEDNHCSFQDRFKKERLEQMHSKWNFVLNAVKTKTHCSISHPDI
Transient receptor potential cation channel subfamily A member 1 (Homo sapiens), sequence (O75762 whole entry): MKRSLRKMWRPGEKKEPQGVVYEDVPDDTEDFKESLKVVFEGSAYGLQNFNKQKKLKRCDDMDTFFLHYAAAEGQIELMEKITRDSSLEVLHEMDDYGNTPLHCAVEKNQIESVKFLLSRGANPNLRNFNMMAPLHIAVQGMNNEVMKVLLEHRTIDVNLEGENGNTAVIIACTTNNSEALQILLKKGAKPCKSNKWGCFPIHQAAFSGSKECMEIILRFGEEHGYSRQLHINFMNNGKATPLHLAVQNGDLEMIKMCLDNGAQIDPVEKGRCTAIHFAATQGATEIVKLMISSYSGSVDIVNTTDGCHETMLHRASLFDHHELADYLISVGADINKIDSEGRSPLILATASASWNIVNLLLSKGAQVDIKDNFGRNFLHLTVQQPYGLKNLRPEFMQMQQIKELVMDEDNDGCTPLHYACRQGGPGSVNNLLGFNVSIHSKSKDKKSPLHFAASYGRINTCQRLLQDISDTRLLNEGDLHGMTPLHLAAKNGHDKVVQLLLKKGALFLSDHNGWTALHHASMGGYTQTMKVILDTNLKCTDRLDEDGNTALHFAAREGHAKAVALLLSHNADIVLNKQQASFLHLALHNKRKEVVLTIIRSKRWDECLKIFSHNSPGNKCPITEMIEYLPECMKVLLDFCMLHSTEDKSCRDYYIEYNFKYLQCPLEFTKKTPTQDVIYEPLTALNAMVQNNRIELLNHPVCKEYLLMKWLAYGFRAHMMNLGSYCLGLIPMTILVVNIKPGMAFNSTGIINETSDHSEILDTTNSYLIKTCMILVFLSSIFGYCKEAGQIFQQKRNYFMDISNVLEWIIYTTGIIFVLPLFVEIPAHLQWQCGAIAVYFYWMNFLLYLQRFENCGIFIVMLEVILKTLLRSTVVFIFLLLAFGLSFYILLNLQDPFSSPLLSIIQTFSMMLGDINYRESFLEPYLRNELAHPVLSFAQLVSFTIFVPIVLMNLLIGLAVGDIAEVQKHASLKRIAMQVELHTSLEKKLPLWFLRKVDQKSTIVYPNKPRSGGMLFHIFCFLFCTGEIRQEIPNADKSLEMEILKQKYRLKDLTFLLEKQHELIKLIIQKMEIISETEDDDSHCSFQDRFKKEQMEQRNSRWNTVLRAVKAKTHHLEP
T1 sequence (Q6RI86 whole entry): as the sequence (Q6RI86 whole entry) above

CC12CCC(CC1=O)C2(C)C (stereo not drawn)
Activity (Mus musculus [1]): Active

Oc1cc2c(cc1O)CN(C(=S)NCCc1ccc(Cl)cc1)CCC2
Activity (Mus musculus [2]): Active
Activity (Rattus norvegicus [3]): Active
Activity [4]: Active

CCCCCC(O)/C=C/C=O (stereo not drawn) [4-HYDROXYNON-2-ENAL]
Activity (Mus musculus [5]): Active
Activity (Mus musculus [6]): inactive
Activity [7]: Active
EC50 [8]: 27 µM
Activity [9]: inactive
Activity (Mus musculus [10]): Dose-dependent effect
Activity (Rattus norvegicus [11]): Active
Activity (Rattus norvegicus [12]): inactive
Activity (Esophagus [13]): Active
EC50 [14]: 77 µM
Activity [15]: Active
Activity [16]: Active
Activity (Esophagus [17]): Active
Activity (Spinal cord [18]): Active
Activity (Rattus norvegicus [19]): inactive
Activity [20]: Active
Activity [21]: Active
Activity (Mus musculus [22]): Dose-dependent effect
Activity [23]: inactive
Activity [24]: inactive
Activity (Spinal cord [25]): Active
Activity (Mus musculus [26]): inactive
Activity (Mus musculus [27]): inactive
Activity [28]: inactive
Activity (Rattus norvegicus [29]): Dose-dependent effect
Activity (Rattus norvegicus [30]): Dose-dependent effect
Activity (Mus musculus [31]): Active

O=C/C=C/c1ccccc1 [CINNAMALDEHYDE]
Activity (Spinal cord [32]): 720.4 fmol/g
Activity (Spinal cord [33]): 63.8 fmol/g
Activity (Spinal cord [34]): 23.7 fmol/g
Activity (Esophagus [35]): 93.2 fmol/g
Activity (Spinal cord [36]): 160.5 fmol/g
Activity (Esophagus [37]): 19.2 fmol/g
Activity (Spinal cord [38]): 34.5 fmol/g
Activity (Esophagus [39]): 31.5 fmol/g
Activity (Spinal cord [40]): 118.5 fmol/g
Activity (Esophagus [41]): 17.8 fmol/g
Activity (Esophagus [42]): 5.8 fmol/g
Activity (Esophagus [43]): 6.3 fmol/g
